Test results from ChEMBL document CHEMBL1126787 (J Med Chem, 1993).

How the values were obtained:
[1] = organism: Homo sapiens; assay: Association constant for the binding of lactone form to human serum albumin; assay type: functional
Procedure, shortened: (§1)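 Fluorescence lifetime titration of lactone or carboxylate form (20 μM total drug) with varying HSA. Phase-shift lifetimes measured with 30 MHz modulated excitation, emission taken through a 500-nm long-pass filter. Free fraction computed as (τ − τB)/(τF − τB). K and n obtained by nonlinear least-squares fit to K = [Db]/[Df][aa]^n, where aa is amino acid residues.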

[2] = Half-life period in human plasma; assay type: ADME
Procedure, shortened: (§2)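 Drug (1 μM) incubated at 37 °C in human plasma, continuously aerated with blood gas to hold pH 7.6 ± 0.1. Lactone hydrolysis followed by HPLC. t1/2 and equilibrium % lactone fitted to decay profiles by nonlinear least squares. Average of at least three independent kinetic runs.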

[3] = Half-life period in PBS buffer at 37 C in the absence of human serum albumin; assay type: ADME
Procedure, shortened: (§3)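 Lactone-to-carboxylate hydrolysis of drug (1 μM total) in PBS (137 mM NaCl, 3 mM KCl, 8 mM Na2HPO4, 1 mM KH2PO4, pH 7.4) at 37 °C, with or without 20 mg/mL (290 μM) HSA. Monitored by HPLC over time. t1/2 and equilibrium % lactone fitted to decay profiles by nonlinear least squares. Average of at least three independent kinetic runs.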

[4] = organism: Homo sapiens; assay: % of lactone form at equilibrium in human plasma; assay type: functional; procedure, shortened: as §2
[5] = organism: Homo sapiens; assay: Association constant for the binding of carboxylate form to human serum albumin; assay type: functional; procedure, shortened: as §1
[6] = Half-life period in PBS buffer at 37 degree C in the absence of human serum albumin; assay type: ADME; procedure, shortened: as §3
[7] = organism: Homo sapiens; assay: n value for the binding of lactone form to human serum albumin (n value = number of amino acid per binding site); assay type: functional; procedure, shortened: as §1
[8] = Half-life period in HSA buffer at 37 degree C in the presence of human serum albumin; assay type: ADME; settings: buffer with human serum albumin; procedure, shortened: as §3
[9] = organism: Homo sapiens; assay: % of lactone form at equilibrium in HSA buffer at 37 degree C in the presence of human serum albumin; assay type: functional; procedure, shortened: as §3
[10] = organism: Homo sapiens; assay: % of lactone form at equilibrium in PBS buffer at 37 degree C in the absence of human serum albumin; assay type: functional; procedure, shortened: as §3
[11] = organism: Homo sapiens; assay: n value for the binding of carboxylate form to human serum albumin (n value = number of amino acid per binding site); assay type: functional; procedure, shortened: as §1
[12] = Half-life period in HSA buffer at 37 C in the presence of human serum albumin; assay type: ADME; settings: buffer with human serum albumin
[13] = organism: Homo sapiens; assay: % of lactone form at equilibrium in HSA buffer at 37 C in the presence of human serum albumin; assay type: functional
[14] = organism: Homo sapiens; assay: % of lactone form at equilibrium in PBS buffer at 37 C in the absence of human serum albumin; assay type: functional

Row | Compound | K [1] | half-life [2] | half-life [3] | Activity [4] | K [5] | half-life [6] | Activity [7] | half-life [8] | Activity [9] | Activity [10] | Activity [11] | half-life [12] | Activity [13] | Activity [14]
1 | CCc1c2c(nc3ccc(O)cc13)-c1cc3c(c(=O)n1C2)COC(=O)[C@]3(O)CC [7-ETHYL-10-HYDROXYCAMPTOTHECIN] | 636 1/Maa | 34.3 min | 19.9 min | 24% | 148 1/Maa | – | – | – | – | – | – | – | – | –
2 | CC[C@@]1(O)C(=O)OCc2c1cc1n(c2=O)Cc2cc3ccccc3nc2-1 [CAMPTOTHECIN] | 30 1/Maa | 10.6 min | – | <0.2% | 4700 1/Maa | 16.9 min | 1.8 | 12.6 min | <0.5% | 13% | 2.3 | – | – | –
3 | CC[C@@]1(O)C(=O)OCc2c1cc1n(c2=O)Cc2cc3cc(O)ccc3nc2-1 [HYDROXYCAMPTOTHECIN] | 135 1/Maa | 18.6 min | 22.1 min | 6% | 264 1/Maa | – | 1.7 | – | – | – | 1.7 | 21.1 min | 4% | 16%
